Activity calls are given as the source filed them. The rule behind the calls is not given here. Non-standard residues stand in square brackets, D forms with d. Residues, ends and D or L forms follow the SMILES beside them. Chg = N[C@H](C(=O)O)C1CCCCC1

In assay [1] the target is T1, Growth/differentiation factor 8 (Homo sapiens, UniProt O14793).
T1 sequence (O14793 whole entry): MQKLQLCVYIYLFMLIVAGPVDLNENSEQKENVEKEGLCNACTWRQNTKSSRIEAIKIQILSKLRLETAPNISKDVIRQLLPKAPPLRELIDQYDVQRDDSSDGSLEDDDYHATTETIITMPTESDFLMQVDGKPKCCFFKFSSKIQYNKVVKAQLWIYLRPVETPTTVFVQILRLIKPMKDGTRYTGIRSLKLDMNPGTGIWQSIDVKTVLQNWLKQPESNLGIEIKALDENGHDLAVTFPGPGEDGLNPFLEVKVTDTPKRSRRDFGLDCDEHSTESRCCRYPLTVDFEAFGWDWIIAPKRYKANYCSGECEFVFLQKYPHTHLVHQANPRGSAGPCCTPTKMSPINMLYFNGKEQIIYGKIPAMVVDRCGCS
Nature of the assay: Inhibition of myostatin (unknown origin) expressed in HEK293 cells transfected with Smad2/3 responsive reporter plasmid incubated for 4 hrs by dual luciferase reporter gene based assay. It is filed as cell-based.

Assay [2] can be described thus: Inhibition of GDF-11 (unknown origin) expressed in HEK293 cells transfected with Smad2/3 responsive reporter plasmid incubated for 4 hrs by dual luciferase reporter gene based assay. Particulars: Homo sapiens, HEK293, 4 h.
Assay [3] can be described thus: Inhibition of activin A (unknown origin) expressed in HEK293 cells transfected with Smad2/3 responsive reporter plasmid incubated for 4 hrs by dual luciferase reporter gene assay. The conditions noted are these: Homo sapiens, HEK293, 4 h.
Assay [4] concerns the target Transforming growth factor beta-1 proprotein (Homo sapiens, UniProt P01137). As to the kind of experiment: Inhibition of TGF beta 1 (unknown origin) expressed in HEK293 cells transfected with Smad2/3 responsive reporter plasmid incubated for 4 hrs by dual luciferase reporter gene assay. Type of assay: cell-based. Summed up:
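HEK293 cells co-transfected with Smad-responsive firefly luciferase reporter (pGL4.48[luc2P/SBE/Hygro]) and Renilla control (pGL4.74[hRluc/TK]). Cells starved 8 h in serum-free DMEM, then exposed 4 h to TGF-β1 at 2.5 ng/mL (0.1 nM) with or without peptide (0.025–18 or 0.074–54 μM). SB431542 at 5 μM as positive control. Triplicate means ± SD. IC50 from sigmoidal curve fitting.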

For assay [5], the system named is Mus musculus. Nature of the assay: In vivo inhibition of myostatin in C57BL/6J mouse assessed as increase in weight of tibialis anterior muscles normalized with body weight at 0.75 mM, IM administered for 28 days. It is filed as functional. Particulars: time 28.0 day. Summed up:
(§1)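 Wild-type male C57BL/6J mice, 8 weeks old. Single intramuscular injection at day 0: peptide (30 nmol; 0.75 mM in saline, 40 μL) into left tibialis anterior, saline (40 μL) into right TA. TA muscles collected and weighed at day 28, weight normalized to body weight. Increase expressed relative to saline-injected TA (=100%). Mean ± SD, N = 4–5 mice.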

Assay [6] is described as follows: In vivo inhibition of myostatin in C57BL/6J mouse assessed as increase in weight of tibialis anterior muscles at 0.75 mM, IM administered for 28 days relative to control. It is filed as functional. On the set-up: scale not given: the % may be the effect or the level left. Particulars: time 28 day. Summed up:
as §1

Chain of Transforming growth factor beta-1 proprotein (P01137 279-390 limits assumed): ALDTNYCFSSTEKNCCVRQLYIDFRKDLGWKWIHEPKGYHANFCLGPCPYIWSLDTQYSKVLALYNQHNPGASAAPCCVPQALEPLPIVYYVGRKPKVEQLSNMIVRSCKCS

As for `CC[C@@H](C)[C@@H](NC(=O)[C@@H](CCCNC(=N)N)NC(=O)[C@@H](Cc1c[nH]c2ccccc12)NC(=O)[C@H](NC(=O)[C@@H](CCCCN)NC(=O)[C@H](NC(=O)[C@@H](CCCNC(=N)N)NC(=O)[C@H](NC(=O)[C@@H](Cc1c[nH]c2ccccc12)NC(=O)[C@@H](CCCNC(=N)N)NC(=O)[C@@H](CCCCN)NC(=O)[C@H](NC(=O)[C@@H](CCCNC(=N)N)NC(=O)[C@H](N)CC(C)C)C1CCCCC1)[C@H](C)CC)C1CCCCC1)[C@H](C)CC)C(=O)N[C@H](Cc1ccc(O)cc1)C(=O)N[C@H](Cc1c[nH]c2ccccc12)C(N)=O`, the IC50 in assay [1] was 190 nM; in assay [2], 630 nM; in assay [3] it was 890 nM; in assay [4] it was 1600 nM. Moreover, the result in assay [5] was Active. Also, in assay [6], the Activity was 133%.
`CC[C@H](C)[C@H](NC(=O)[C@H](CCC(N)=O)NC(=O)[C@@H](NC(=O)[C@H](CCCCN)NC(=O)[C@@H](NC(=O)[C@@H](Cc1c[nH]c2ccccc12)NC(=O)[C@H](CCCNC(=N)N)NC(=O)[C@@H](NC(=O)[C@H](Cc1ccc(O)cc1)NC(=O)[C@@H](N)Cc1c[nH]c2ccccc12)[C@@H](C)CC)[C@@H](C)CC)C1CCCCC1)C(=O)N[C@@H](Cc1c[nH]c2ccccc12)C(=O)N[C@@H](CO)C(=O)N[C@@H](CCCCN)C(=O)N[C@H](C(=O)N[C@@H](CCCNC(=N)N)C(=O)N[C@@H](CC(C)C)C(N)=O)C1CCCCC1` (H-WYIR[dW]IK[Chg]QIWSK[Chg]RL-NH2): the IC50 in assay [1] was determined as 260 nM; in assay [2], 1400 nM; in assay [3] it was 1400 nM; in assay [4] it was 6700 nM. Further, in assay [5], the result was Active. Moreover, the Activity in assay [6] is 109%.

(Values after ChEMBL document CHEMBL5042555, “Development of Myostatin Inhibitory d-Peptides to Enhance the Potency, Increasing Skeletal Muscle Mass in Mice” (ACS Med Chem Lett, 2022).)
